High-throughput results: PubChem, several laboratories
Hits are enriched below; roughly 4.1% of the tested compounds scored in any of these assays.
KCNQ1 act = potentiators or activators of human KCNQ1 potassium channel; B-score at 10 µM; CHO-K1 KCNQ1, thallium flux FluxOR fluorescence; stronger effect = higher value; P51787; 310,000 tested, 0.35% active;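 active = fluorescence ratio B-score, a plate-corrected score, at least three library SD, with initial intensity B-score within 5 SD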
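System: Stable KCNQ1 CHO-K1 line | Incubation: 90 min dye loading and 20 min compound exposure, both at room temperature | Measure: Ratio B score | Medium: Assay buffer for compound exposure, DMSO matched across wells | Compound dosing: Single-concentration screen | Probe or stimulus: K+/Tl+ depolarizing stimulus | Measured by: Kinetic FluxOR fluorescence, 10 s baseline plus 110 s post-stimulus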
KCNK3 block = human KCNK3 channel inhibition, primary screen; O14649; CHO-KCNK3 thallium flux, FluxOR fluorescence; stronger effect = lower value; B-score at 10 µM; 340,000 tested, 0.84% active;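 active = B-score under library mean minus 4 SD, starting fluorescence ratio at most library mean plus 5 SD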;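 note: more negative B-score means stronger inhibition of thallium flux through KCNK3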
Target sequence (O14649 whole entry, looked up): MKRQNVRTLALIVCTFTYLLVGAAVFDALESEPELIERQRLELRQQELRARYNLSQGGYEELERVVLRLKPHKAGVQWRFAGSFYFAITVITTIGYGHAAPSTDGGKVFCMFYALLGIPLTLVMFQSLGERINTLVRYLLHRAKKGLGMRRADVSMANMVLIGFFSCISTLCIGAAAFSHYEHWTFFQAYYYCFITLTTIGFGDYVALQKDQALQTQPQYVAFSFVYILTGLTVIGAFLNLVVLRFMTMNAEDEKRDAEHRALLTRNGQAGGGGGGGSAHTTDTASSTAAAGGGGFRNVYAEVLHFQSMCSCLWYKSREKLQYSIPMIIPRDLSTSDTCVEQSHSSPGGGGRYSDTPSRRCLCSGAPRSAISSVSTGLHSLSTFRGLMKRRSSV
KCNQ1 inh = inhibitors of human KCNQ1 potassium channel; CHO-K1 KCNQ1, FluxOR thallium flux fluorescence; stronger effect = higher value; B-score at 10 µM; 310,000 tested, 1.3% active; AID 2642;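 active = compounds whose thallium flux B-score, printed positive for inhibition, exceeds three library SD while starting fluorescence stays within three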;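 note: channel opened by potassium depolarization with thallium stimulus after 20 min compound exposure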
hERG rescue = hERG (human) protection from proarrhythmic block; Q12809; CHO-hERG, FluxOR thallium flux, dofetilide IC70 present; activation (rescue from dofetilide block), less the hit threshold, % at 10 µM; 310,000 tested, 0.51% active; AID 1511;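 active = activation above the mean of controls blocked by dofetilide plus 5 SD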;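 note: thallium influx through hERG after potassium depolarization seen as dye fluorescence rise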
KCNK9 inh = blocks the human KCNK9 two-pore domain potassium channel | B-score at 10 µM | AID 488922 | HEK293 KCNK9, FluxOR thallium flux fluorescence; stronger effect = lower value | 310,000 tested, 1.2% active | Q9NPC2;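 active = ratio B-score over 3 SD below the library mean, with starting fluorescence within 5 SD of its mean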;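 note: negative B-score means less thallium flux so channel inhibition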
KCC2 mod = modulators of human KCC2 chloride dependent transport; Q9H2X9; KCC2 cells, thallium flux FluoZin-2 fluorescence; B-score of Tl+ flux slope (higher = more flux/activation; lower = inhibition) at 10 µM; 190,000 tested, 2.2% active;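 active = thallium flux slope and its plate-corrected score both differing from the plate sample mean at a set confidence after two filtering rounds, in either direction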;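 note: slope of fluorescence scaled to starting intensity during 10 to 20 s after thallium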
KCNK3 inh conf = confirmation of human KCNK3 two-pore domain potassium channel inhibitors | shares compounds with KCNK3 block | CHO-KCNK3 thallium flux, FluxOR fluorescence; 0% buffer, 100% carvedilol maximal block | ratio percent of control, % at 10 µM | 2,400 tested, 99% active | AID 651638;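 active = ratio percent of control, averaged over triplicates, above buffer control mean plus 5 SD, cut at about 64% in these data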;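 note: ratio is the fluorescence rise from min to max over baseline after thallium stimulus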
KCNK3 uninduced = activity in cells without induced KCNK3 expression | shares compounds with KCNK3 block | non-induced KCNK3 parental cells, FluxOR thallium flux; stronger effect = lower value | thallium flux ratio (lower = more inhibition) at 10 µM | 2,400 tested, 40% active;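 active = thallium flux ratio, averaged over three wells, more than 5 SD below the buffer control mean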;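 note: host cells are CHO cells without KCNK3 induction; ratio is peak minus trough fluorescence over baseline then normalized to buffer controls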
* = called active by the depositor; i = inactive; · = no result given.

SMILES	KCNQ1 act	KCNK3 block	KCNQ1 inh	hERG rescue	KCNK9 inh	KCC2 mod	KCNK3 inh conf	KCNK3 uninduced
O=C(Nc1cccc(NC(=O)c2cccnc2)c1)c1ccccc1	i	-9.07*	i	0.5	i	·	96.3*	i
COc1ccc(CCC(=O)Nc2nnc(C(F)(F)F)s2)cc1	i	i	i	-11.9	i	·	·	·
CCN(CC(=O)NCc1ccc(F)cc1)C(=O)/C=C/c1ccc(S(=O)(=O)N(CC)CC)cc1	i	i	i	-2.4	i	·	·	·
CCCSc1nc(N2CCOCC2)c2c(c1C#N)CCCC2	i	-11.5*	i	-2.2	i	·	112.0*	0.152*
Cc1ccc(C(=O)OC(C(=O)O)C(OC(=O)c2ccc(C)cc2)C(=O)O)cc1 (stereo not drawn)	·	i	·	·	·	·	·	·
O=C(c1ccc(COc2ccc(Cl)cc2)o1)N1CCN(Cc2ccc3c(c2)OCO3)CC1	i	-9.8*	i	-17.0	i	·	146.0*	0.113*
O=C(CNC(=O)C1CCCCC1)OCC(=O)c1cccc(Cl)c1	·	i	·	·	·	·	·	·
CCN1CCN(CC(O)COC(c2ccccc2)c2ccccc2)CC1 (stereo not drawn)	i	i	i	-4.2	i	0.0618	·	·
Cc1ccc(C)c(NS(=O)(=O)c2cc(C(=O)NCCSC3CCCCC3)ccc2C)c1	i	-9.96*	i	-5.3	-7.94*	0.0932	110.3*	i
Cc1ccc(NC(=O)CSc2nnc(-c3ccoc3C)n2CCCN(C)C)cc1Cl	i	i	i	-9.6	i	·	·	·
COC(=O)c1c(C)[nH]c(C(=O)OCC(=O)c2c(N)n(CC(C)C)c(=O)n(C)c2=O)c1C	·	i	·	·	·	·	·	·
CC(C)c1ccc(C2CC(=O)c3cnc(NC(=O)c4ccco4)nc3C2)cc1 (stereo not drawn)	i	i	i	-7.9	i	·	·	·
COc1cc(/C=C/C(=O)OC(C)C(=O)NC2CCCCC2C)cc(Cl)c1OC (stereo not drawn)	i	i	i	-14.0	i	·	·	·
O=C(CCNC(=O)c1ccccc1Cl)Nc1ccccc1N1CCCC1	i	i	i	-5.6	i	·	·	·
Cc1ccc(C)c(NC(=O)COC(=O)c2ccc(S(=O)(=O)N3CCCCC3)cc2)c1	·	i	·	·	·	·	·	·
COc1ccc(C2Nc3ccccc3C(=O)N2c2ccc(C)cc2)cc1Cn1cc([N+](=O)[O-])cn1 (stereo not drawn)	i	-8.77*	i	-15.1	i	·	104.7*	i
CCOC(=O)Cc1csc(NC(=O)COc2c(C)cccc2C)n1	i	-13.4*	i	-3.6	i	·	92.7*	i
FC(F)Oc1ccc(NC(=S)NCc2ccccc2)cc1	i	i	i	-8.3	i	-0.785	·	·
COc1cc2cc[n+](Cc3ccc([N+](=O)[O-])cc3)cc2cc1OC	i	i	i	-1.6	i	·	·	·
O=C(Nc1cccc(NC(=O)c2ccccc2Cl)c1)c1ccc(F)cc1	i	-9.33*	i	-5.2	i	·	95.3*	i
N#Cc1c(NC(=O)c2cccnc2)sc2c1CCC2	i	i	i	-4.6	i	0.0846	·	·
COC(=O)c1sccc1NC(=O)CC1C(=O)NCCN1C(=O)Nc1cc(Cl)ccc1OC (stereo not drawn)	i	-10.2*	i	-8.2	i	-0.343	91.3*	i
Cc1cc(C)n(-c2ccc(C(=O)Nc3cccc(S(=O)(=O)N(C)C)c3)cc2)n1	i	i	i	-15.8	i	-0.104	·	·
CCC(C)n1c(/C=C/c2ccccc2)nc2ccccc21 (stereo not drawn)	i	-9.82*	i	-19.4	i	-3.5	88.0*	i
O=C1C(Cl)=C(NCCc2ccccc2)C(=O)c2ccccc21	·	-13.5*	·	·	·	·	160.7*	0.0653*
SMILES	KCNQ1 act	KCNK3 block	KCNQ1 inh	hERG rescue	KCNK9 inh	KCC2 mod	KCNK3 inh conf	KCNK3 uninduced
CNCc1cc(Br)c(OCC(=O)Nc2ccccc2OC)c(OC)c1	i	i	i	-20.9	i	0.617	·	·
CCOc1ccc(C(=O)n2cc(C(=O)OC)c3ccccc32)cc1	i	-10.2*	i	-3.0	i	·	116.0*	0.147*
CC1=NN(C(=O)COc2ccccc2C)C(O)(c2ccc(Cl)cc2)C1 (stereo not drawn)	i	i	i	-15.9	i	-0.00714	·	·
Cc1ccc(CNC(=O)c2cc(-c3ccccc3)n(Cc3cc(C)no3)n2)cc1	·	i	·	·	·	·	·	·
CC1CCN(C(CNS(=O)(=O)c2ccccc2)c2ccccc2)CC1 (stereo not drawn)	·	-12.6*	·	·	·	·	61.0*	i
Cc1ccc(/C=C2/C(=O)ON=C2c2ccccc2)o1	i	-10*	i	-11.4	i	-4.12	122.0*	i
NC(=O)c1ccc(NC(=O)COC(=O)C2COc3ccccc3O2)cc1 (stereo not drawn)	·	i	·	·	·	·	·	·
CC1=C(Nc2ccc(C(=O)O)cc2)C(=O)c2ccccc2C1=O	i	i	i	0.9	i	·	·	·
Cc1cccc2c1-c1sc(C(=O)N3CCCCC3)cc1CO2	i	-11.7*	i	-6.0	i	·	89.7*	i
COc1cccc(NC(=O)CN(C)C(=O)c2cc(-c3cccc(Br)c3)nc3ccccc23)c1	i	-13.7*	i	-17.0	i	·	128.0*	i
O=C(N/N=C/c1ccccc1F)c1cccc(NC(=O)c2ccccc2Cl)c1	i	-8.79*	i	-10.1	i	·	106.7*	0.157*
Cc1ccccc1OCC(=O)NC(=S)Nc1ccc2c3c(cccc13)CC2	i	i	i	-5.7	i	-0.47	·	·
CC1(C)CC(=O)C2=C(C1)c1c(ccc3ccccc13)NC2c1ccc(Br)o1 (stereo not drawn)	i	-10.4*	i	-12.3	i	-0.45	113.3*	i
COc1ccc2oc(C(=O)OC(C)C(=O)N3C(C)CCCC3C)c(C)c2c1 (stereo not drawn)	·	i	·	·	·	·	·	·
COC(=O)C(Cc1ccccc1)NC(=O)c1ccc(C)cc1 (stereo not drawn)	i	i	i	-9.3	i	-0.754	·	·
CC(C)c1ccc(C(C)NCCS(=O)(=O)c2ccc(Br)cc2)cc1 (stereo not drawn)	i	-8.91*	i	-14.1	i	·	69.3*	0.145*
CCCOC(=O)/C(=C\C=C\c1ccccc1)NC(=O)c1ccccc1	i	-10.1*	i	-6.8	i	-3.41	147.3*	0.148*
